Sampled rows, rich in hits. Any-hit rate of the full collection: about 1.1%.
Calpain2 inh: calpain II (pig) inhibition. purified calpain II, fluorogenic peptide substrate, 30 min. inhibition, % at 16 µM. 0.37% of 220,000 active. AID 1236;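 active means inhibition above about 50%, limit read from the data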
Furin inhibitor: inhibitors of human furin. inhibition, % at 20 µM or 30 µM. P09958. 0.061% of 220,000 active. purified furin, fluorogenic substrate cleavage. AID 463115; in the data active means inhibition above about 25%
p47phox inh: blocks human p47phox regulatory protein of NADPH oxidases | P14598 | p47phox/p22phox peptide binding, fluorescence polarization, 2 h | 0.53% of 220,000 active | inhibition, % at 24.7 µM;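 active means inhibition above about 30%, limit read from the data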;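 further: 0% = p47phox with labelled peptide and 100% = labelled peptide alone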
Target sequence (P14598 whole entry, looked up): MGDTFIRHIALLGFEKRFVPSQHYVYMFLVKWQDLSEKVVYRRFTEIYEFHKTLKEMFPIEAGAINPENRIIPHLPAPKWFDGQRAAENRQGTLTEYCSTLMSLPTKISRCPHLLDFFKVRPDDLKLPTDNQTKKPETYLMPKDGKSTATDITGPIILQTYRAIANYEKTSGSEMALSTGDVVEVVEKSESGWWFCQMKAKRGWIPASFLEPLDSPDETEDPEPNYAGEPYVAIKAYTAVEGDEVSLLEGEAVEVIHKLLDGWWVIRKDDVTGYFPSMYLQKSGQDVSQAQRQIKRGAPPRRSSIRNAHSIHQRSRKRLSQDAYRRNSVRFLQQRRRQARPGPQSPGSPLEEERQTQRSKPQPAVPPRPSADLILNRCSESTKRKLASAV
RBBP9 inh: human RBBP9 hydrolase inhibition | O75884 | recombinant RBBP9, FP-Rh probe fluorescence polarization | inhibition, % at 7.94 µM | 0.2% of 220,000 active;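 active means inhibition above the campaign mean of all tested compounds plus 3 SD, cut at about 14% in these data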;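 further: plate controls were DMSO wells with RBBP9 for no effect and wells lacking RBBP9 protein for full effect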
Target sequence (O75884 whole entry, looked up): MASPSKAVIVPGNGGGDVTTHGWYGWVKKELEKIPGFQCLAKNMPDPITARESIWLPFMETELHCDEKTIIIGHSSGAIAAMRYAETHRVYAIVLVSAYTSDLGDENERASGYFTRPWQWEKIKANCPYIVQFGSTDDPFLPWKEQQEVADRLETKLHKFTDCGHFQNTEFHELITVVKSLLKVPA
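Test system – recombinant human RBBP9 · Input – RBBP9 2.5 µM in dispensing solution, pre-mixing · Medium – Tris buffer pH 8.0, NaCl, Pluronic · Schedule – preincubation 30 min plus labeling 45 min at 25 °C · Measured by – fluorescence polarization · Measure – % inhibition · Controls – DMSO and no-protein wells · Replicates – one well per compound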
* = called active by the depositor; . = not tested or not shown; + = active, no number.

SMILES	Calpain2 inh	Furin inhibitor	p47phox inh	RBBP9 inh
Nn1c(Cc2cccc3ccccc23)nnc1SCc1c(Cl)cccc1Cl	17	-15	-9	2
C=CCNC(=S)N1CCN(CCN=CC2=C(O)CC(c3ccco3)CC2=O)CC1 (stereo not drawn)	-36	-2	35*	-8
CC(C)(C)c1nn2cnnc2n(/N=C/c2ccc(O)cc2)c1=O	17	-29	-19	-11
CCCn1c(=S)[nH]c2cc(C(=O)N3CCc4ccccc4C3)ccc2c1=O	57*	-9	5	-6
O=C(CSc1nc(O)cc(=O)n1-c1ccccc1)Nc1ccc(Br)cn1	-2	-14	-10	7
CCN(CC)S(=O)(=O)c1ccc2oc(C(=O)NCc3ccc(C)cc3)c(C)c2c1	63*	-23	-14	5
O=C(CSc1cccc[n+]1[O-])Nc1c(Br)cc([N+](=O)[O-])cc1Br	15	-10	-2	-7
CC(C)(C)c1cc(NCc2ccccn2)n2ncc(-c3ccc(Cl)cc3)c2n1	-73	-23	-7	9
COc1ccc(NS(=O)(=O)c2ccc3c(c2)NC(=O)CO3)cc1	-8	-14	-3	-3
Cn1c(N)c(C(=O)COC(=O)C2CCCC2)c(=O)n(C)c1=O	17	-24	1	3
COC(=O)c1[nH]c2ccccc2c1NC(=O)CN1CCC(C(N)=O)(N2CCCCC2)CC1	-38	28*	-17	8
C=C(C)COc1ccc(-c2[nH]ncc2Oc2cccc(OC)c2)c(O)c1	57*	-13	-5	-10
COc1ccc(C(=O)C23CC4CC(C2)CC(C(=O)c2ccc(OC)cc2)(C4)C3)cc1	63*	-13	-5	-6
CCOc1ccc(C(Nc2cccnc2)c2cc(Cl)c3cccnc3c2O)cc1 (stereo not drawn)	-190	-7	40*	-2
CCOc1cc(/C=N/NC(=O)c2ccncc2)ccc1OS(C)(=O)=O	106*	-8	-5	-4
S=C(NCc1ccco1)N/N=C/c1ccc(Cl)cc1	68*	-3	-7	-14
Nc1n[nH]c(N)c1N=Nc1ccc(Cl)cc1Cl	27	-6	0	-4
O=C(O)C1=C(C(=O)Nc2cc(C(F)(F)F)ccc2Cl)CCCC1	-2	-17	3	-8
c1ccc(N2CCN(c3ncnc4scc(-c5cccs5)c34)CC2)cc1	54*	-10	-20	-5
CCOc1ccc2nc(COC(=O)c3cccs3)c(C(C)=O)[n+]([O-])c2c1	-12	-6	-12	4
CCSc1nnc(-c2ccccc2N=Cc2c(C)[nH]n(-c3ccccc3)c2=O)c(=O)[nH]1	-11	-23	-10	-7
COc1ccc(Nc2nc(NC(C)(C)C)nc(N3CCCC3)n2)c(OC)c1	-9	-14	-18	-5
CCOC(=O)c1ccc(N2C(=O)CC(Nc3ccc(O)cc3)C2=O)cc1 (stereo not drawn)	-18	-20	35*	-3
COc1ccccc1/C=N/NC(=S)NCc1ccco1	60*	-10	-16	6
O=C(NCc1ccccn1)C1CN(S(=O)(=O)c2ccccc2)CCN1S(=O)(=O)c1ccccc1 (stereo not drawn)	10	-12	-11	-3
SMILES	Calpain2 inh	Furin inhibitor	p47phox inh	RBBP9 inh
O=C(OCC(=O)c1ccc(S(=O)(=O)N2CCCC2)cc1)C1=COCCO1	-5	-9	+	-15
O=C(O)/C=C/C(=O)N1CCN(C(c2ccccc2)c2ccccc2)CC1	-16	-13	-2	0
COc1ccc(NC(=S)NCCc2c(C)[nH]c3ccc(OC)cc23)cc1	62*	-23	-8	-7
O=C(CCNc1cccc(F)c1)c1cc2ccccc2o1	15	-21	-9	-4
O=C(O)Cc1sc(N/N=C\c2ccncc2)nc1-c1ccccc1	13	13	-29	6
Clc1cccc(-c2nn3c(Cn4cnc5ccccc54)nnc3s2)c1	-13	34*	-6	4
Cn1c(N)c(C(=O)COC(=O)C2(c3ccc(F)cc3)CCCC2)c(=O)n(C)c1=O	76*	-16	20	0
O=C1c2ccccc2C(=O)N1CCCCSc1nnnn1-c1ccccc1	54*	-22	5	-11
COCCn1c(C)cc(C(=O)COC(=O)CNC(=O)c2ccccc2)c1C	59*	-34	-1	-4
Cc1ccc(S(=O)(=O)CCC(=O)Nc2ccc(F)cc2)cc1	10	-3	0	-8
S=C(Nc1cccc(Cl)c1)N(CCCN1CCCC1)Cc1cccn1Cc1ccc(Cl)cc1	15	-8	43*	-2
N#CC(C#N)=C1NC2(CCCCC2)Cc2ccccc21	6	-16	-9	-9
Cc1ccc(OCCSc2nc(NC(C)C)nc(NC(C)C)n2)cc1	29	-4	3	-6
CCCc1nc2ccc(NC(=O)NCCC(=O)OCC)cc2c(=O)n1Cc1cccc(Cl)c1	29	-16	-5	-5
CCOC(=O)C(=CNc1cccc(C)c1C)C(=O)OCC	52*	-2	12	-9
Cc1c(N=C/C=C2/N(C)c3ccccc3C2(C)C)c(=O)n(-c2ccccc2)n1C	-6	26*	-43	3
Cc1ccc(CSc2nnc([C@@H]3CCCN3C(=O)OC(C)(C)C)o2)cc1	12	-20	2	-12
CC1CCN(CC(=O)Nc2cccc(C(=O)Nc3cccc(C(F)(F)F)c3)c2)CC1	25	-5	-17	-12
CCNc1nc(NCC)n2c(SC(C(=O)Nc3cc(Cl)cc(Cl)c3)c3ccccc3)nnc2n1 (stereo not drawn)	-93	-20	-6	4
Cc1ccc(OCC(=O)NC2=NCCS2)cc1	15	-19	47*	-6
O=C(CCn1c(=O)[nH]c2ccsc2c1=O)NCc1ccc(F)cc1	52*	-28	8	-4
Cc1ccc(N2C(=O)c3n[nH]c(C)c3C2c2ccco2)cc1 (stereo not drawn)	-29	-20	46*	-4
O=C(Nc1ccc(C(=O)N2CCOCC2)cc1)Nc1cccc2ccccc12	25	-7	-11	1
CC(=O)Nc1ccc(NC(=O)c2ccccc2CCc2ccccc2)cc1	7	-17	0	-11
CN(CCC#N)C(=O)COC(=O)c1ccc(Cl)c(S(=O)(=O)N(C)c2ccccc2)c1	8	-7	-9	0
O=C(CSc1nnnn1-c1ccc2c(c1)OCCO2)OC1CCCCC1	71*	-19	-18	-5
N#CC(c1cccc(C(F)(F)F)c1)(c1ncc(C(F)(F)F)cc1Cl)N1CCOCC1 (stereo not drawn)	-9	-15	-12	-7
O=S(=O)(Nc1ccc(-c2csc(-c3ccccc3)n2)cc1)c1ccc(F)cc1	55*	-23	-12	-27
Cc1cc(NC(=NC2CC2)c2ccccc2F)n(-c2ccccc2)n1	2	-22	-11	-13
